In ChEMBL document CHEMBL5537160, “Design, Synthesis, Pharmacology, and In Silico Studies of (1S,2S,3S)-2-((S)-Amino(carboxy)methyl)-3-(carboxymethyl)cyclopropane-1-carboxylic Acid (LBG30300): A Picomolar Potency Subtype-Selective mGlu2 Receptor Agonist” (J Med Chem, 2024):
Active and inactive are the calls of the source. The calls are words filed in the database; no cut-off is given here.

Tests used:
[1] = target: T1, Metabotropic glutamate receptor 3 (Rattus norvegicus, UniProt P31422); assay: Agonist activity at rat mGlu3 transfected in HEK293 cells assessed as inositol phosphate accumulation; type: functional, cell-based
[2] = target: Metabotropic glutamate receptor 1 (Rattus norvegicus) (UniProt P23385); assay: Antagonist activity at rat mGlu1 transfected in HEK293 cells by IP-one HTRF assay; type: functional, cell-based
In short: (§1)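 HEK293 cells transiently electroporated with rat receptor plasmid plus EAAC1 Glu transporter, plated 150 000 cells/well on polyornithine, serum-free Glutamax DMEM ≥2 h before assay. At 24 h, washed in Krebs buffer and stimulated 30 min with compound in 50 mM LiCl. IP1 read by HTRF, at least duplicates, EC50 from 2–5 experiments.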

[3] = target: Metabotropic glutamate receptor 2 (Rattus norvegicus) (UniProt P31421); assay: Antagonist activity at rat mGlu2 transfected in HEK293 cells co-transfected with chimeric Gqi9 incubated for 30 mins by IP-one HTRF assay; type: functional, cell-based
[4] = target: Metabotropic glutamate receptor 3 (Rattus norvegicus) (UniProt P31422); assay: Antagonist activity at rat mGlu3 transfected in HEK293 cells co-transfected with chimeric Gqi9 incubated for 30 mins by IP-one HTRF assay; type: functional, cell-based
[5] = target: Metabotropic glutamate receptor 4 (Rattus norvegicus) (UniProt P31423); assay: Antagonist activity at rat mGlu4 transfected in HEK293 cells co-transfected with chimeric Gqi9 incubated for 30 mins by IP-one HTRF assay; type: functional, cell-based
In short: (§2)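 Rat group II/III receptor co-electroporated into HEK293 with chimeric Gqi9 and EAAC1 transporter, serum-free medium ≥2 h pre-assay. At 24 h post-transfection, Krebs wash, then 30 min compound exposure with 50 mM LiCl. IP1 accumulation quantified by HTRF kit, at least duplicate runs, mean of 2–5 experiments.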

[6] = target: Metabotropic glutamate receptor 5 (Rattus norvegicus) (UniProt P31424); assay: Antagonist activity at rat mGlu5 transfected in HEK293 cells by IP-one HTRF assay; type: functional, cell-based; in short: as §1
[7] = target: Metabotropic glutamate receptor 6 (Rattus norvegicus) (UniProt P35349); assay: Antagonist activity at rat mGlu6 transfected in HEK293 cells co-transfected with chimeric Gqi9 incubated for 30 mins by IP-one HTRF assay; type: functional, cell-based; in short: as §2
[8] = target: Metabotropic glutamate receptor 7 (Rattus norvegicus) (UniProt P35400); assay: Antagonist activity at rat mGlu7 transfected in HEK293 cells co-transfected with chimeric Gqi9 incubated for 30 mins by IP-one HTRF assay; type: functional, cell-based; in short: as §2
[9] = target: Metabotropic glutamate receptor 8 (Rattus norvegicus) (UniProt P70579); assay: Antagonist activity at rat mGlu8 transfected in HEK293 cells co-transfected with chimeric Gqi9 incubated for 30 mins by IP-one HTRF assay; type: functional, cell-based; in short: as §2
[10] = target: Metabotropic glutamate receptor 4 (Rattus norvegicus, UniProt P31423); assay: Agonist activity at rat mGlu4 transfected in HEK293 cells co-transfected with chimeric Gqi9 incubated for 30 mins by IP-one HTRF assay; type: functional, cell-based; conditions: read-out: EC50; in short: as §2
[11] = target: Metabotropic glutamate receptor 6 (Rattus norvegicus, UniProt P35349); assay: Agonist activity at rat mGlu6 transfected in HEK293 cells co-transfected with chimeric Gqi9 incubated for 30 mins by IP-one HTRF assay; type: functional, cell-based; conditions: read-out: pEC50 (converted); in short: as §2
[12] = target: Metabotropic glutamate receptor 8 (Rattus norvegicus, UniProt P70579); assay: Agonist activity at rat mGlu8 transfected in HEK293 cells co-transfected with chimeric Gqi9 incubated for 30 mins by IP-one HTRF assay; type: functional, cell-based; in short: as §2
[13] = target: Metabotropic glutamate receptor 7 (Rattus norvegicus) (UniProt P35400); assay: Agonist activity at rat mGlu7 transfected in HEK293 cells co-transfected with chimeric Gqi9 at 3000 uM incubated for 30 mins by IP-one HTRF assay relative to control; type: functional, cell-based; conditions: filed as agonist
In short: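 Rat receptor was co-electroporated into HEK293 cells with chimeric Gqi9, for phospholipase C coupling, and with the EAAC1 Glu transporter. Cells were seeded on polyornithine at 150 000 cells/well and moved to serum-free Glutamax DMEM ≥2 h before assay. At 24 h cells were washed in Krebs buffer and given compound at 3000 μM with 50 mM LiCl for 30 min. IP1 measured by HTRF kit; response expressed as % of control; ≥ duplicates.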

[14] = Cmax in CSF of C57BL/6 mouse at 100 mg/kg, po by LC-MS/MS analysis; type: ADME, organism-based, Cerebrospinal fluid
[15] = Cmax in C57BL/6 mouse plasma at 100 mg/kg, po by LC-MS/MS analysis; type: ADME, organism-based
[16] = Cmax in C57BL/6 mouse brain at 100 mg/kg, po by LC-MS/MS analysis; type: ADME, organism-based
[17] = Half life in C57BL/6 mouse plasma at 100 mg/kg, po by LC-MS/MS analysis; type: ADME, organism-based
[18] = Half life in C57BL/6 mouse brain at 100 mg/kg, po by LC-MS/MS analysis; type: ADME, organism-based
[19] = target: T1, Metabotropic glutamate receptor 3; assay: Agonist activity at SNAP tagged rat mGlu3 transfected HEK293 cells preincubated with antagonist LY-341495 followed by compound addition by TR-FRET assay; type: functional, cell-based
[20] = target: T1, Metabotropic glutamate receptor 3; assay: Agonist activity at rat mGlu3; type: functional
[21] = target: Metabotropic glutamate receptor 2 (Rattus norvegicus, UniProt P31421); assay: Agonist activity at rat mGlu2 transfected in HEK293 cells co-transfected with chimeric Gqi9 incubated for 30 mins by IP-one HTRF assay; type: functional, cell-based; conditions: read-out: EC50; in short: as §2
[22] = target: T1, Metabotropic glutamate receptor 3; assay: Agonist activity at rat mGlu3 transfected in HEK293 cells co-transfected with chimeric Gqi9 incubated for 30 mins by IP-one HTRF assay; type: functional, cell-based

T1 sequence (P31422 whole entry): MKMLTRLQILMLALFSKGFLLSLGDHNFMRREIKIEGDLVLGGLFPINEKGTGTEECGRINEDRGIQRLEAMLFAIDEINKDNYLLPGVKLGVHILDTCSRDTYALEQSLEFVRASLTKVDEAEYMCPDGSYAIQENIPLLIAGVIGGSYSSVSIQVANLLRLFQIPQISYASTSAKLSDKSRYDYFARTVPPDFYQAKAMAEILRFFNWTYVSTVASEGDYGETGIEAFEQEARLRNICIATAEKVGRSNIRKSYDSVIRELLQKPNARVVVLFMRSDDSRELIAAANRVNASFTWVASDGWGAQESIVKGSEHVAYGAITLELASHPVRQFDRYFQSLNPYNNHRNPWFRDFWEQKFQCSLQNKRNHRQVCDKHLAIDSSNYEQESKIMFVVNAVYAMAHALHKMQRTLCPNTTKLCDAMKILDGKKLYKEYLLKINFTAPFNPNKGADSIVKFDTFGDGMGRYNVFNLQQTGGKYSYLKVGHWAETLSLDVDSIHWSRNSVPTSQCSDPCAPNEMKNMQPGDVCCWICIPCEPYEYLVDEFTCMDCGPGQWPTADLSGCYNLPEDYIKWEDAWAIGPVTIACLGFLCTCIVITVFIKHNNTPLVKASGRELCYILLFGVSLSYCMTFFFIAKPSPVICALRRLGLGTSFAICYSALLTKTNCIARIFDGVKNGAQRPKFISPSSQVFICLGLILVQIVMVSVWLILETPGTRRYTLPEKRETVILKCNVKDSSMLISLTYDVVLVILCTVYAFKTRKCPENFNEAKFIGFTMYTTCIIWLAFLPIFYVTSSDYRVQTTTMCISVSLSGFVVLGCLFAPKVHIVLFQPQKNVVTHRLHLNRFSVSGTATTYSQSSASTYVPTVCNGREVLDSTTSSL
Chain of Metabotropic glutamate receptor 7 (Rattus norvegicus) (P35400 whole entry): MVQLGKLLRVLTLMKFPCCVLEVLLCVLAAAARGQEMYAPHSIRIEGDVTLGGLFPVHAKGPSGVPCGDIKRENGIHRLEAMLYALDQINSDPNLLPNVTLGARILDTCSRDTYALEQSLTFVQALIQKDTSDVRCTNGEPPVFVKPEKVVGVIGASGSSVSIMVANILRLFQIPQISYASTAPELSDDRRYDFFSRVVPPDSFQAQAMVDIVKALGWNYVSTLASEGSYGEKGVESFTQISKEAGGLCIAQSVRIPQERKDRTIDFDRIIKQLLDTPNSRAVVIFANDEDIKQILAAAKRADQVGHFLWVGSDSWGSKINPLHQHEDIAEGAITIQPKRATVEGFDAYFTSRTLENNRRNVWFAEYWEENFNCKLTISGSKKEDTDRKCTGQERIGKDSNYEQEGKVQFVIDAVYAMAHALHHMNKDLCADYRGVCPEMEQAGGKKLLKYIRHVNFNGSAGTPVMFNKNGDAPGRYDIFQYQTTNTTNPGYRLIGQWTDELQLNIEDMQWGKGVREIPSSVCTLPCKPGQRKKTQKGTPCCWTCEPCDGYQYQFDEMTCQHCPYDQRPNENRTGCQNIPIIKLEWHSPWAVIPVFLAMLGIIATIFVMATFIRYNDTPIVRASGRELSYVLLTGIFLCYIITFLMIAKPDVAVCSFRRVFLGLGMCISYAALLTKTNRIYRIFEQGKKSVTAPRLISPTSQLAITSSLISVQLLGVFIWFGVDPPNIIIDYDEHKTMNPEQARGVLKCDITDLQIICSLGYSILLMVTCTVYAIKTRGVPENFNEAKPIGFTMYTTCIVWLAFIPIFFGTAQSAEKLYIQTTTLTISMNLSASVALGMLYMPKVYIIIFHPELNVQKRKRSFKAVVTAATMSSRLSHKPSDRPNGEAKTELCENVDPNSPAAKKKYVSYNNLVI
Chain of Metabotropic glutamate receptor 5 (Rattus norvegicus) (P31424 21-1203 limits assumed): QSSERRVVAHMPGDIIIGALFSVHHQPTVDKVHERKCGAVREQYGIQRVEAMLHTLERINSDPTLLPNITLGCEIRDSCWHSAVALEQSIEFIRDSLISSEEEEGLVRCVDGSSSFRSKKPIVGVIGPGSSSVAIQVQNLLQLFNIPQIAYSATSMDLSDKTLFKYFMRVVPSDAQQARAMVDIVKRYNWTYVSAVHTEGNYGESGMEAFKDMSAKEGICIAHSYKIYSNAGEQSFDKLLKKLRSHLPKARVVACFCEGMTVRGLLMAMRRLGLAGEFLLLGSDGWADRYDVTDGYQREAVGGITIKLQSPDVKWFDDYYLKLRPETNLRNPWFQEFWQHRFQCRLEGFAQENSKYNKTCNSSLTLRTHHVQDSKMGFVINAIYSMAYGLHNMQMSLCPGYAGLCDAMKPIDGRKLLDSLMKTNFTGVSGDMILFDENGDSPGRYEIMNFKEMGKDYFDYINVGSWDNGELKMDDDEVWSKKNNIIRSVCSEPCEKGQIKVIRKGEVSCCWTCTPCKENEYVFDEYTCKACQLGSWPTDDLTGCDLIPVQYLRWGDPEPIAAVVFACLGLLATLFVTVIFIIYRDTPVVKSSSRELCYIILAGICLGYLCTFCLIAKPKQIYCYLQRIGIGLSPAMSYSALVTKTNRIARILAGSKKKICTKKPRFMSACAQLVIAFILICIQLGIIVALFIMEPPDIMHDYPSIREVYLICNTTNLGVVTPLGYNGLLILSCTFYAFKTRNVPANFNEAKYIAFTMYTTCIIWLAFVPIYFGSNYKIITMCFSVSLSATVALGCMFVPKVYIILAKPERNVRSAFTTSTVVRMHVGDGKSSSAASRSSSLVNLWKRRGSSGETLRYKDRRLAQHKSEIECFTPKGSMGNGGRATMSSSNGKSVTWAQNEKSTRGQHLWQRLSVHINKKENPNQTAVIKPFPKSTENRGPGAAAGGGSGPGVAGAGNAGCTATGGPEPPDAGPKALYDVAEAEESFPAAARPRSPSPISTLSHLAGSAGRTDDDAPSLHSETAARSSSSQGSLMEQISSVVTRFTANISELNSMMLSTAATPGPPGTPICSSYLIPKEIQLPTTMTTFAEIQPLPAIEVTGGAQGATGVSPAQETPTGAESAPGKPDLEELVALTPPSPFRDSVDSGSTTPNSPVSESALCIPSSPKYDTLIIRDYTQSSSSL
Chain of Metabotropic glutamate receptor 8 (P70579 whole entry): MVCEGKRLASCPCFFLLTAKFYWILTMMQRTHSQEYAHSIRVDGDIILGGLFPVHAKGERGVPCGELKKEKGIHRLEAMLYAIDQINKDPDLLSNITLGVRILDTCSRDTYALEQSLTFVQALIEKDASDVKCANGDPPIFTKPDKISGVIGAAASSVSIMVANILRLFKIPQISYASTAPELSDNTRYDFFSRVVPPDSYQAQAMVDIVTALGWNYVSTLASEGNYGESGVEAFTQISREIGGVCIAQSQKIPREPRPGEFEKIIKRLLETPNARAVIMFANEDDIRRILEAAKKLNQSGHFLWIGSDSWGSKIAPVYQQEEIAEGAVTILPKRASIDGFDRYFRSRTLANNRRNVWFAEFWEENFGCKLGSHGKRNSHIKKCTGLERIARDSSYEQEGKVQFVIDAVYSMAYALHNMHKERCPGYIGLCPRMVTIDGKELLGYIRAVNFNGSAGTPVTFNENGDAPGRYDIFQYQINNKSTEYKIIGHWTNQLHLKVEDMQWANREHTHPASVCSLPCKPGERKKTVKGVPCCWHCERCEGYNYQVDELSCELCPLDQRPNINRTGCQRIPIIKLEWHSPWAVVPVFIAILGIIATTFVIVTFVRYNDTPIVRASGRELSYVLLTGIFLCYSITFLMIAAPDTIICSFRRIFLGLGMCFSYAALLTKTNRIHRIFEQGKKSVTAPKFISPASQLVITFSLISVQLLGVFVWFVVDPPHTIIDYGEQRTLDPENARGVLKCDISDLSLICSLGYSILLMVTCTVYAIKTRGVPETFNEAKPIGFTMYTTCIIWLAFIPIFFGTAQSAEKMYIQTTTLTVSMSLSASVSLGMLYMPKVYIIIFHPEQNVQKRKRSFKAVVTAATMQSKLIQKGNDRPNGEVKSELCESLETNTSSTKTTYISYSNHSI
Chain of Metabotropic glutamate receptor 8 (Rattus norvegicus) (P70579 whole entry): as above
Chain of Metabotropic glutamate receptor 4 (Rattus norvegicus) (P31423 whole entry): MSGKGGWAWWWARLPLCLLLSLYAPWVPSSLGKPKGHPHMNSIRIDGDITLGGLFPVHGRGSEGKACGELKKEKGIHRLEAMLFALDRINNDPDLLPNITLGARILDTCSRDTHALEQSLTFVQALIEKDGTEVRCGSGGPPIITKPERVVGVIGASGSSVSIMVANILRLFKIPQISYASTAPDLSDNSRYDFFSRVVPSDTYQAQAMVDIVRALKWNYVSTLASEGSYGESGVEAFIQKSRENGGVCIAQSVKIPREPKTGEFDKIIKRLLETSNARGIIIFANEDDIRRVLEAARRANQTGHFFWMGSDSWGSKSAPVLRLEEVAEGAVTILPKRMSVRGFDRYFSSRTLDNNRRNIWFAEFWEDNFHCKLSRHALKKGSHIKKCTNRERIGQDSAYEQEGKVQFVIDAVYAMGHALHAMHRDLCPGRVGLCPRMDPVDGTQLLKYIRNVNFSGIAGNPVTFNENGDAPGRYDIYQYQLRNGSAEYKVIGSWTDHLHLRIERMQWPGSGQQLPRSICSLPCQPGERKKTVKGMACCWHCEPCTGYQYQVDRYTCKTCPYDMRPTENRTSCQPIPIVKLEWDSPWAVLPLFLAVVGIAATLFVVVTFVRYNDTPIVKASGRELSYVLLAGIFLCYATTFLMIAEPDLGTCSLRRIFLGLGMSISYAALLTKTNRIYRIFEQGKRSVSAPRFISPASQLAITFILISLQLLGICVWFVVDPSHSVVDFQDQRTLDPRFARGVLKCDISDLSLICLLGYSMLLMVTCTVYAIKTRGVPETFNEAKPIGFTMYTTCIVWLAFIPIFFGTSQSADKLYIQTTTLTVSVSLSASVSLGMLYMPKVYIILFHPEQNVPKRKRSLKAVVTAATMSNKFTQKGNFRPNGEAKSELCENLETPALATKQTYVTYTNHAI
Chain of Metabotropic glutamate receptor 4 (P31423 whole entry): as above

SMILES | Activity [2] | Activity [3] | Activity [4] | Activity [5] | Activity [6] | Activity [7] | Activity [8] | Activity [9] | also measured
N[C@H](C(=O)O)C1[C@@H](C(=O)O)[C@@H]1C(=O)O (stereo partly specified) | – | – | – | – | – | – | – | – | EC50 [1]: 90 nM
N[C@@H](CCP(=O)(O)O)C(=O)O | inactive | inactive | inactive | inactive | inactive | inactive | inactive | inactive | EC50 [10]: 180 nM; EC50 [11]: 2290 nM; EC50 ([12]; read-out: EC50): 290 nM; EC50 ([12]; read-out: pEC50 (converted)): 174 nM; Activity [13]: 100%
N[C@@]1(C(=O)O)CC[C@H]2[C@H](C(=O)O)[C@H]21 | – | – | – | – | – | – | – | – | Cmax [14]: 14 ng/g; Cmax [15]: 2120 ng/mL; Cmax [16]: 76 ng/g; half-life [17]: 6.8 h; half-life [18]: 69 h; EC50 [19]: 4800 nM; EC50 [20]: 27 nM
N[C@@]1(C(=O)O)CO[C@H]2[C@H](C(=O)O)[C@H]21 [LY-379268] | inactive | inactive | inactive | inactive | inactive | inactive | inactive | inactive | EC50 [21]: 1 nM; EC50 [22]: 10 nM
